Assay results as given in ChEMBL document CHEMBL4842338, “System-oriented optimization of multi-target 2,6-diaminopurine derivatives: Easily accessible broad-spectrum antivirals active against flaviviruses, influenza virus and SARS-CoV-2” (Eur J Med Chem, 2021).
Calls of active or inactive are those of the source. The rule behind the calls is not given here.

Assays:
[1] = Selectivity index, ratio of CC50 for human Calu-3 cells infected with SARS-COV-2 to IC50 for SARS-COV 2 infected in human Calu-3 cells; format: toxicity, cell-based; conditions: read-out: Selectivity Index
[2] = Selectivity index, ratio of CC50 for human Huh-7 cells to IC50 for West Nile virus lineage 1 (Italy/2009) infected in pre-seeded Huh-7 cells assessed as inhibition of viral replication incubated for 48 hrs by immunodetection based plaque reduction assay; format: toxicity, cell-based; conditions: read-out: Selectivity Index
Influenza A virus [3] = assay: Antiviral activity against Influenza A virus (A/California/04/2009(H1N1)) infected in human A549 cells assessed as reduction in viral protein expression at 20 uM treated for 2 to 6 hrs post infection and measured following infection of MDCK cells with supernatant for 24 hrs by time-of-addition assay; format: functional, organism-based; conditions: time 2-6 hrs
[4] = Selectivity index, ratio of CC50 for human Huh-7 cells to IC50 for Zika virus H/PF/2013 infected in pre-seeded Huh-7 cells assessed as inhibition of viral replication incubated for 72 hrs by immunodetection based secondary yield reduction assay; format: toxicity, cell-based; conditions: read-out: Selectivity Index
Influenza A virus [5] = assay: (§1) Antiviral activity against Influenza A/California/04/2009H1N1 infected in human A549 cells assessed as reduction in viral protein expression at 20 uM treated for 24 hr pdp viral adsorption followed by staining with anti-Flu antibody observed at 24 hrs post infection by In-cell western assay; format: functional, organism-based
Influenza A virus [6] = assay: Antiviral activity against Influenza A Puerto Rico/8/34/H1N1 infected in human A549 cells assessed as inhibition of viral replication after 24 hrs by hemagglutination assay; format: functional, organism-based; conditions: A/Puerto Rico/8/1934(H1N1), A549, 24 h
[7] = Selectivity index, ratio of CC50 for human Huh-7 cells to IC50 for Dengue virus serotype 2 New Guinea C infected in pre-seeded Huh-7 cells assessed as inhibition of viral replication incubated for 72 hrs by immunodetection based plaque reduction assay; format: toxicity, cell-based; conditions: read-out: Selectivity Index
[8] = Inhibition of DENV NS5-MTase domain using GpppA2'OMe-RNA74 as a substrate incubated for 30 mins by filter binding assay; parameters: species or system dengue virus type 2; conditions: read-out: IC50
Method in brief: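 MTase (1 μM) incubated with increasing inhibitor in 40 mM Tris-HCl pH 7.5, 5 mM DTT, 10 μM AdoMet ([3H]-labelled), 0.5 μM GpppA2′OMe-RNA74 substrate, 30 °C for 30 min; stopped in ice-cold 100 μM AdoHcy; DEAE filter binding, scintillation counting.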

Influenza A virus [9] = assay: Antiviral activity against Influenza A/California/04/2009H1N1 infected in human A549 cells assessed as reduction in viral protein expression at 20 uM pretreated for 2 hrs followed by staining with anti-Flu antibody observed at 24 hrs post infection by In-cell western assay; format: functional, organism-based
West Nile virus = assay: Antiviral activity against West Nile virus lineage 1 (Italy/2009) infected in pre-seeded Huh-7 cells assessed as inhibition of viral replication incubated for 48 hrs by immunodetection based plaque reduction assay; format: functional, organism-based; conditions: Huh-7, 48 h
dengue virus type 2 [10] = assay: Antiviral activity against Dengue virus serotype 2 New Guinea C infected in pre-seeded Huh-7 cells assessed as inhibition of viral replication incubated for 72 hrs by immunodetection based plaque reduction assay; format: functional, organism-based; conditions: Huh-7, 72 h
[11] = Antioxidant activity assessed as inhibition of ABTS radical scavenging activity at 10 uM to 1 mM measured after 10 mins; format: functional
Method in brief: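 ABTS radical solution diluted in ethanol (1:100) to A734 0.70; 3.0 mL mixed with 30 μL sample in DMSO at 10 μM–1 mM; A734 read after exactly 10 min; ascorbic acid reference; % scavenging = (A0−As)/A0×100.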

[12] = biological target: Abl (Tyrosine-protein kinase ABL1) (Homo sapiens, UniProt P00519); assay: Inhibition of human recombinant N terminal His6 tagged Abl (27 to end residue) assessed as residual activity at 5 uM using KKGEAIYAADFA-NH2 as a substrate in the presence of NP-40 incubated for 10 mins by scintillation counting analysis relative to control; conditions: probe KKGEAIYAADFA-NH2, read-out: Activity
Method in brief: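 Compounds at fixed 5 μM; 10–50 ng kinase, substrate and NP-40/BSA per supplementary table, 10 μL at 30 °C for 10 min in low-binding tubes. Reactions spotted on filter, dried, scintillation counted. Mean ± SD of two independent experiments.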

[13] = Selectivity index, ratio of CC50 for human A549 cells to IC50 for Influenza A Puerto Rico/8/34/H1N1 infected in human A549 cells; format: toxicity, cell-based; conditions: read-out: Selectivity Index
Method in brief: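 MDCK or A549 cells (2.5 × 10⁵/well) infected with A/Puerto Rico/8/34 H1N1 for 1 h at 37 °C, then washed. Compound (0.5–20 μM) added in 2% FBS medium for 24 h, with DMSO final ≤0.2%. Virus in supernatants read by hemagglutination. CC₅₀ by MTT (2 × 10⁴ cells/well, same concentrations, 24 h, absorbance 570 nm). SI = CC₅₀/IC₅₀.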

[14] = Cytotoxicity against human Huh-7 cells assessed as reduction in cell viability by Celltiter-Glo luminescent cell viability assay; format: cell-based; conditions: Huh-7 cells
Method in brief: (§2)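 Compound-exposed cells assessed by CellTiter-Glo luminescence versus DMSO control; CC50 from dose-response.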

[15] = Selectivity index, ratio of CC50 for human Huh-7 cells to IC50 for Zika virus H/PF/2013 infected in pre-seeded Huh-7 cells assessed as inhibition of viral replication incubated for 72 hrs by immunodetection based plaque reduction assay; format: toxicity, cell-based; conditions: read-out: Selectivity Index
Zika virus = assay: Antiviral activity against Zika virus H/PF/2013 infected in pre-seeded Huh-7 cells assessed as inhibition of viral replication incubated for 72 hrs by immunodetection based direct yield reduction assay; format: functional, organism-based; conditions: H/PF/2013, Huh-7, 72 h
Method in brief: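 Direct yield reduction in Huh7 cells (7000/well), infected with 50 TCID₅₀ of DENV or ZIKV, or 25 TCID₅₀ of WNV. Adsorption 1 h at 37 °C, then virus removed and serial compound dilutions added. Incubated 72 h (DENV, ZIKV) or 48 h (WNV). Viral antigen immunodetected on the monolayer. IC₅₀ by non-linear regression, mean of three experiments. SI = CC₅₀ (Huh7, CellTiter-Glo luminescence)/IC₅₀.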

[16] = Cytotoxicity against human Huh-7 cells infected with SARS-COV-2 assessed as reduction in cell viability by celltiter-glo luminescent cell viability assay; format: cell-based; conditions: Huh-7 cells infected with SARS-COV-2; method in brief: as §2
dengue virus type 2 [17] = assay: Antiviral activity against Dengue virus serotype 2 New Guinea C infected in pre-seeded Huh-7 cells assessed as inhibition of viral replication incubated for 72 hrs by immunodetection based secondary yield reduction assay; format: functional, organism-based; conditions: Dengue virus, New Guinea C, Huh-7, 72 h; read-out: IC50
Influenza A virus [18] = assay: as §1, with “Influenza A virus (A/parrot/Ulster/73(H7N1))” for “Influenza A/California/04/2009H1N1”, “for 1” for “for 24”, “hr during” for “hr pdp”; format: functional, organism-based

Sequence of Abl (Tyrosine-protein kinase ABL1) (P00519 whole entry): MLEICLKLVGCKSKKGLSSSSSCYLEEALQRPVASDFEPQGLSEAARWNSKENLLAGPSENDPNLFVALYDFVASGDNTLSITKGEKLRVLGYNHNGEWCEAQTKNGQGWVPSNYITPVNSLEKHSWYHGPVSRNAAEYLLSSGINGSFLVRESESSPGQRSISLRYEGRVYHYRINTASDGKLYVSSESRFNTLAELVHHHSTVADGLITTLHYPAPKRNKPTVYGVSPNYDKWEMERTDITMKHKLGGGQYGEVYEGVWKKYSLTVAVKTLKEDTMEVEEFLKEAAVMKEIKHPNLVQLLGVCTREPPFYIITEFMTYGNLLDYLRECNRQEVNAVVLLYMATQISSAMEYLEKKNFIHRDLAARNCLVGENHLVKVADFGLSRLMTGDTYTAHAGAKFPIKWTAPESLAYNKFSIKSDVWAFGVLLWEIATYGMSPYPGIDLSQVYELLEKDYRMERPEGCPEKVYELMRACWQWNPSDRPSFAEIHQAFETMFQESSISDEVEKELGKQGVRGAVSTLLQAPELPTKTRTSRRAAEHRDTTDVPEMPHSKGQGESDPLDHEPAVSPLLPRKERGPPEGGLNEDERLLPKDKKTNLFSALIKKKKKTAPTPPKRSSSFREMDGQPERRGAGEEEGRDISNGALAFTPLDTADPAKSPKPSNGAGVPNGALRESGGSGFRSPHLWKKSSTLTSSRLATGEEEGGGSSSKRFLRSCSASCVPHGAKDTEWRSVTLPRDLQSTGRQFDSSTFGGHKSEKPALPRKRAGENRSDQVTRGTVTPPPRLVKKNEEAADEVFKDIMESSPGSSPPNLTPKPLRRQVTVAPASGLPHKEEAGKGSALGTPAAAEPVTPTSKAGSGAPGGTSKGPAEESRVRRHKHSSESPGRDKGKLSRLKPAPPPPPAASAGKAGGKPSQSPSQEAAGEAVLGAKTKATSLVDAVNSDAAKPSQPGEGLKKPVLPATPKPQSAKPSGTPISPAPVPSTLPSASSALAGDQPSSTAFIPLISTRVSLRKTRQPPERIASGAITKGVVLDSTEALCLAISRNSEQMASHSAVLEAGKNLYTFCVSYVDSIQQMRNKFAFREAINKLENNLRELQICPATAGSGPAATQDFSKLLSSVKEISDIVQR

For FC(F)(F)c1cccc(Nc2nc(NCCOc3ccccc3)nc3[nH]cnc23)c1, the selectivity ratio [1] was 240, the selectivity ratio at 48 h [2] was 51 and the Activity (Influenza A virus [3]) was “Active”. For the same molecule, the selectivity ratio at 72 h [4] was 182, the Activity (Influenza A virus [5]) was “Active” and the IC50 (Influenza A virus [6]) was 9.9 µM. The selectivity ratio at 72 h [7] was 222, the IC50 [8] was 112 µM and the Activity (Influenza A virus [9]) was “Active”. The IC50 (West Nile virus) was 3.9 µM, the IC50 (dengue virus type 2 [10]) was 0.9 µM and the Activity [11] was “Active”. It also gave an activity at 10 min, 5 µM [12] of 70%, a selectivity ratio [13] of 11 and a CC50 [14] of 200 µM. It also gave a selectivity ratio at 72 h [15] of 400, an IC50 (Zika virus) of 0.8 µM and a CC50 [16] of 200 µM. For the same molecule, the IC50 (dengue virus type 2 [17]) was 2.6 µM and the Activity (Influenza A virus [18]) was “Active”.
